Compound activity from PubChem.
H69AR inhibit: blocks growth of human H69AR lung tumor cells | viability, % at 10 µM | H69AR lung tumor viability, ATP luminescence, 72 h; active compounds read low | 85,000 tested, 6% active;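 active = viability at or below 40%; inactive = viability above 40%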;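 note: multidrug resistant small cell line overexpressing MRP-1 efflux transporter; 100% = mean luminescence of untreated control wells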
HCT116 PTEN-null: growth suppressors of cells with PTEN tumor suppressor deletion; HCT116 PTEN-null viability, CellTiter-Glo, 60 h; active compounds read low; viability, % at 10 µM; 140,000 tested, 1.2% active;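 active = viability at or below a set limit, 4 SD under the median of all tested compounds, cut at about 3.7% in these data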;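 note: PTEN knockout HCT116 line with beta catenin targeted HCT116 as companion control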
Fibroblast inh: blocks proliferation of human lung fibroblasts; LL 47 human lung fibroblast viability, ATP luminescence; active compounds read low; viability, % at 10 µM; 85,000 tested, 1.1% active; AID 719;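 active = viability at or below 50% in the single dose screen; inactive = viability above 50%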;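 note: compound exposure lasted 72 h before the ATP readout; 100% = median luminescence of untreated cell-only wells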
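material = human LL 47 lung fibroblast cells | dosing = compounds added from tenfold dosing solution, 0.1% DMSO final | timing = overnight cell rest, 72 h compound treatment at 37 °C | measured by = CellTiter-Glo luminescence measuring cellular ATP | evaluation = % viability versus median cells-only luminescence | control set = cell-only wells, no compound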
HCT116 bCat-KO: beta-catenin-lacking colon tumor cell growth suppression. 140,000 tested, 1.5% active. HCT116 beta-catenin knockout viability, CellTiter-Glo, 60 h; active compounds read low. viability, % at 10 µM. AID 818;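 active = viability at or under a set limit, the compound median less 4 SD, cut at about 6% in these data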;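 note: 0% = Hyamine 1622 control at 20 µM and 100% = untreated cell control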
HUVEC prolif 384: human endothelial cell proliferation inhibition; HUVEC proliferation, CellTiter-Glo luminescence, 72 h; active compounds read low; viability, % at 10 µM (by protocol); 86,000 tested, 1.1% active; AID 648;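 active = viability at or below 30%; inactive = viability above 30%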;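 note: 100% = median luminescence of DMSO-only cell control wells on each plate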
The depositor's hits bear a star. This excerpt belongs to a sample that is enriched for hits.

`Oc1ccc(CN2CCN(Cc3ccccc3)CC2)c2cccnc12` gave H69AR inhibit 2.0*, HCT116 PTEN-null 2.0*, Fibroblast inh 95, HCT116 bCat-KO 2.4* and HUVEC prolif 384 106.
Screening CCOC(=O)c1ccccc1NC(=O)CN1CCC(n2nnc3cc(F)ccc32)CC1 returned H69AR inhibit 27*, Fibroblast inh 93 and HUVEC prolif 384 59.
For Cc1ccc2c(C)nc(Nc3nc(CSc4nnc(C)s4)cc(=O)[nH]3)nc2c1 the results were H69AR inhibit 35*, HCT116 PTEN-null 87, Fibroblast inh 46*, HCT116 bCat-KO 80 and HUVEC prolif 384 17*.
Screening O=C(CSC1=NS(=O)(=O)c2ccccc21)Nc1ccccc1 returned H69AR inhibit 19*, HCT116 PTEN-null 104, Fibroblast inh 53, HCT116 bCat-KO 89 and HUVEC prolif 384 48.
`O=S(Cc1ccc(Br)cc1)Cc1nnc(SCc2ccc(Br)cc2)n1-c1ccccc1` (configuration not stated) gave HCT116 PTEN-null 31 and HCT116 bCat-KO 15.
Screening O=C(Cn1cccc1C(=O)c1ccccc1)NCc1ccccn1 returned H69AR inhibit 95, HCT116 PTEN-null 105, Fibroblast inh 99, HCT116 bCat-KO 83 and HUVEC prolif 384 92.
`CCN(CC)CCCN1C(=O)C(O)=C(C(C)=O)C1c1ccc(OC)cc1OC` (configuration not stated) gave H69AR inhibit 107, Fibroblast inh 103 and HUVEC prolif 384 101.
`CCc1ccc(N2C(=O)c3sc4nnc(-c5ccccc5)c(=O)n4c3C2=O)cc1` gave H69AR inhibit 30*, HCT116 PTEN-null 86, Fibroblast inh 61, HCT116 bCat-KO 101 and HUVEC prolif 384 81.
Screening COc1ccc(Cl)cc1NC(=O)C(C)N(C)Cc1cccc(Cl)c1Cl (configuration not stated) returned HCT116 PTEN-null 79 and HCT116 bCat-KO 65.
`COP(=O)(OC)C(Nc1ccc(C)cc1)c1ccc([N+](=O)[O-])cc1` (configuration not stated) gave HCT116 PTEN-null 94 and HCT116 bCat-KO 90.
Screening O=C(Nc1ccc2oc(-c3ccccc3F)nc2c1)c1ncn[nH]1 returned HCT116 PTEN-null 85 and HCT116 bCat-KO 101.
For O=C(O)c1sccc1SCc1ccc(Cl)cc1Cl the results were HCT116 PTEN-null 102 and HCT116 bCat-KO 102.
CCCN(CCC)c1nc(NC2CCN(C(=O)OCC)CC2)nc(OC)n1 was read as H69AR inhibit 56, HCT116 PTEN-null 37, Fibroblast inh 101, HCT116 bCat-KO 22 and HUVEC prolif 384 102.
Screening COc1ccccc1C1CC(=O)Nc2cc3c(cc21)OCCO3 (configuration not stated) returned H69AR inhibit 22*, HCT116 PTEN-null 12, Fibroblast inh 56, HCT116 bCat-KO 13 and HUVEC prolif 384 46.
Screening COc1cc(-c2nn3c(-c4ccccc4)nnc3s2)cc(OC)c1OC returned H69AR inhibit 40, HCT116 PTEN-null 8, Fibroblast inh 102, HCT116 bCat-KO 4.9* and HUVEC prolif 384 80.
For Cc1ccc(NCC(=O)N/N=C\C(Br)=C\c2ccccc2)cc1 the results were H69AR inhibit 74, HCT116 PTEN-null 2.7*, Fibroblast inh 100, HCT116 bCat-KO 2.6* and HUVEC prolif 384 100.
COCCOC(=O)c1[nH]c2c(c1C)C(=O)CC(c1ccccc1)C2 (configuration not stated) was read as H69AR inhibit 39*, HCT116 PTEN-null 20, Fibroblast inh 56, HCT116 bCat-KO 17 and HUVEC prolif 384 43.
`COc1ccc(-c2c[n+]3c(n2-c2ccccc2)CCCCC3)cc1` gave HCT116 PTEN-null 43 and HCT116 bCat-KO 31.
`COc1cc(/C=C/C(=O)CC(=O)/C=C/c2ccc(O)c(OC)c2)ccc1O` gave H69AR inhibit 4.3*, HCT116 PTEN-null 5, Fibroblast inh 21*, HCT116 bCat-KO 7 and HUVEC prolif 384 22*.
COc1ccc(CNC(=O)Cn2cc(C(F)(F)F)ccc2=O)cc1 was read as HCT116 PTEN-null 92 and HCT116 bCat-KO 87.
For O=C(NNC(=O)C1CCCCC1)C(=O)NC1CCCCC1 the results were HCT116 PTEN-null 93 and HCT116 bCat-KO 103.
Cc1cc(O)c(-c2cc(C(=O)Nc3ccc(S(=O)(=O)N4CCOCC4)cc3)[nH]n2)cc1C was read as H69AR inhibit 33*, HCT116 PTEN-null 9, Fibroblast inh 49*, HCT116 bCat-KO 15 and HUVEC prolif 384 45.
CCn1nc(C(=O)NC2=NCCS2)c2ccccc2c1=O was read as H69AR inhibit 98, HCT116 PTEN-null 105, Fibroblast inh 93, HCT116 bCat-KO 99 and HUVEC prolif 384 2.7*.
`COc1cc2c(=O)n(Cc3ccccc3)c(=O)n(CC(=O)C(C)(C)C)c2cc1OC` gave H69AR inhibit 90, Fibroblast inh 95 and HUVEC prolif 384 84.
Cc1ccc2c(c1)c1c(n2CC(O)Cn2c(C)nc3ccccc32)/C(=N\O)CCC1 (configuration not stated) was read as H69AR inhibit 2.7*, HCT116 PTEN-null 34, Fibroblast inh 94, HCT116 bCat-KO 39 and HUVEC prolif 384 3.4*.
c1ccc(-c2oc3ncnc(NCCN4CCOCC4)c3c2-c2ccccc2)cc1 was read as H69AR inhibit 36*, HCT116 PTEN-null 65, Fibroblast inh 84, HCT116 bCat-KO 76 and HUVEC prolif 384 59.
Cc1csc2c(=O)n3c(nc12)CCCCC3 was read as H69AR inhibit 100, HCT116 PTEN-null 100, Fibroblast inh 97, HCT116 bCat-KO 99 and HUVEC prolif 384 99.
Screening COc1ccccc1N1CCN(CC(=O)Nc2sccc2C#N)CC1 returned HCT116 PTEN-null 86 and HCT116 bCat-KO 88.
`CCOC(=O)c1ccc(NC(=O)C2CCCN(S(=O)(=O)c3ccc(F)cc3)C2)cc1` (configuration not stated) gave H69AR inhibit 20*, HCT116 PTEN-null 14, Fibroblast inh 94, HCT116 bCat-KO 9 and HUVEC prolif 384 74.
`COC(=O)c1ccc(N=c2sc(C(=O)OC)cc(=O)n2C)cc1` gave H69AR inhibit 24*, Fibroblast inh 55 and HUVEC prolif 384 58.
For C=COC(=O)CSc1nc(-c2cccs2)ccc1C#N the results were H69AR inhibit 85, HCT116 PTEN-null 77, Fibroblast inh 102, HCT116 bCat-KO 96 and HUVEC prolif 384 83.
For N=c1c(C(=O)NCc2ccc3c(c2)OCO3)cc2c(=O)n3ccccc3nc2n1Cc1cccnc1 the results were H69AR inhibit 72, HCT116 PTEN-null 72, Fibroblast inh 92, HCT116 bCat-KO 77 and HUVEC prolif 384 87.
Screening CSc1ccccc1NC(=O)CN(c1ccccc1Br)S(C)(=O)=O returned HCT116 PTEN-null 92 and HCT116 bCat-KO 92.
`CCC1CCCCN1S(=O)(=O)c1ccc(C(=O)Nc2nnc(-c3cccs3)o2)cc1` (configuration not stated) gave H69AR inhibit 20*, HCT116 PTEN-null 11, Fibroblast inh 71, HCT116 bCat-KO 13 and HUVEC prolif 384 64.
